Experimental findings from PMC3031448 (Journal of natural products, 2009) are described below.

Data set [1] deals with methicillin-resistant Staphylococcus aureus 700787. Briefly: Antimicrobial broth dilution assay, MRSA. It is filed as cell-based. The following applies: methicillin-resistant Staphylococcous aureus. A digest of the protocol:
(§1)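 Broth microdilution in microtiter format at 37 °C against the ATCC strains, with MIC as the read-out. C. albicans was grown in Sabouraud dextrose broth; MRSA and P. aeruginosa were grown in cation-supplemented Mueller-Hinton broth.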

The subject of data set [2] is PANC-1 human pancreatic carcinoma cells. Nature of the data set: Cell cycle analysis by flow cytometry. It counts as cell-based. As to conditions: PANC-1, 24 h, doses ≤ 46.5 μM. A general note: Flow cytometry measures light scatter and fluorescence of single cells or particles in a stream.
The nature of another data set: Plasma stability, mouse. It is filed as in vitro ADME. The following applies: 3 h, both test concentrations.
In another data set the test system is DNA. Nature of the data set: Ethidium bromide displacement. It counts as binding.
The nature of the next data set: Solubility. It counts as physicochemical. As to conditions: three physiologically relevant pH levels.
Another data set in a line: Plasma protein binding. It is filed as in vitro ADME. The following applies: both test concentrations.
The subject of data set [3] is Pseudomonas aeruginosa 27853. Nature of the data set: Antimicrobial broth dilution assay, P. aeruginosa. It counts as cell-based. A digest of the protocol: as §1
A general note: Dilution methods test growth across graded concentrations, often in twofold steps.

Another data set can be described thus: Plasma stability, human. The following applies: 3 h, both test concentrations. It is filed as in vitro ADME.
For the next data set, the system named is Candida albicans 44506. Nature of the data set: Antimicrobial broth dilution assay, C. albicans. It is filed as cell-based. A digest of the protocol:
as §1

Structures are written as SMILES.

As to `CC(=O)N(C)CCc1cc(Br)c(OCCCNc2ncn(C)c3ncnc2-3)c(Br)c1` [Aphrocallistin, aphrocallistin], the antimicrobial activity entry (in data set [1]; in data set [3]; with Candida albicans 44506) was “did not show significant inhibition” each time. Besides, the cell cycle arrest entry in data set [2] is recorded as “induce G1 cell cycle arrest”; in data set [2] (listed as aphrocallistin), “significant cell cycle arrest at G1”. Moreover, the plasma stability result in “Plasma stability, mouse” is recorded as “excellent stability”; in the data set “Plasma stability, human”, “excellent stability”. Besides, the “displacement of ethidium bromide (direct DNA binding)” value with DNA was “no displacement of ethidium bromide was observed”. Also, the solubility result in “Solubility” is recorded as “high”. Besides, in “Plasma protein binding”, the protein binding entry is recorded as “moderate protein binding”.
